What was measured:
HCT-116 = experiment: Cytotoxicity against human HCT116 cells after 4 days; type: functional, cell-based; conditions: HCT-116, 96 h
Summary of the method: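 Single-cell suspension of HCT116 cells seeded at 2 × 10^3 cells/well onto serially diluted test compounds, cultured 4 days. Growth read with a cell counting kit. IC50 taken as the concentration giving 50% growth inhibition versus untreated control.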

QG-56 = experiment: Cytotoxicity against human QG56 cells after 4 days; type: functional, cell-based; conditions: QG-56, 96 h

C/C=C(/C)C(=O)OC[C@H]1C2=C(C[C@H]3[C@H]4C5=C(C(=O)C(C)=C(OC)C5=O)[C@H](OC(C)=O)[C@@H]([C@H](C#N)N13)N4C)C(=O)C(C)=C(OC)C2=O gave an IC50 (HCT-116) of 120 nM and an IC50 (QG-56) of 300 nM.

Molecule C/C=C(/C)C(=O)OC[C@H]1C2=C(C[C@H]3[C@H]4C5=C(C(=O)C(C)=C(OC)C5=O)[C@H](OC)[C@@H]([C@H](C#N)N13)N4C)C(=O)C(C)=C(OC)C2=O [RENIERAMYCIN R] has an IC50 (HCT-116) of 23 nM and an IC50 (QG-56) of 29 nM.

Molecule C/C=C(/C)C(=O)OC[C@H]1c2c(c(OC(C)=O)c(C)c(OC)c2OC(C)=O)C[C@H]2[C@H]3C4=C(C[C@@H]([C@H](C#N)N12)N3C)C(=O)C(C)=C(OC)C4=O has an IC50 (HCT-116) of 1.9 nM and an IC50 (QG-56) of 3.9 nM.

Work on C/C=C(/C)C(=O)OC[C@H]1C2=C(C[C@H]3[C@H]4C5=C(C[C@@H]([C@H](C#N)N13)N4C)C(=O)C(C)=C(OC)C5=O)C(=O)C(C)=C(O)C2=O [RENIERAMYCIN S] yielded an IC50 (HCT-116) of 15 nM and an IC50 (QG-56) of 26 nM.

Molecule C/C=C(/C)C(=O)OC[C@H]1c2c(c(OC(C)=O)c(C)c(OC)c2OC(C)=O)C[C@H]2[C@H]3c4c(c(OC(C)=O)c(C)c(OC)c4OC(C)=O)C[C@@H]([C@H](C#N)N12)N3C has an IC50 (HCT-116) of 3 nM and an IC50 (QG-56) of 7.9 nM.

C/C=C(/C)C(=O)OC[C@H]1C2=C(C[C@H]3[C@H]4c5c(OC(C)=O)c(OC)c(C)c(OC(C)=O)c5[C@H](OC(C)=O)[C@@H]([C@H](C#N)N13)N4C)C(=O)C(C)=C(OC)C2=O was tested, and the IC50 (HCT-116) was 630 nM and the IC50 (QG-56) was 1600 nM.

For C/C=C(/C)C(=O)OC[C@H]1C2=C(C[C@H]3[C@H]4c5c(O)c(OC)c(C)c(O)c5C(=O)[C@@H]([C@H](C#N)N13)N4C)C(=O)C(C)=C(OC)C2=O [RENIERAMYCIN Q], the IC50 (HCT-116) was 59 nM and the IC50 (QG-56) was 71 nM.

Reference: ChEMBL document CHEMBL1151234, “Chemistry of renieramycins. Part 5. Structure elucidation of renieramycin-type derivatives O, Q, R, and S from thai marine sponge Xestospongia species pretreated with potassium cyanide” (J Nat Prod, 2004)
